In ChEMBL document CHEMBL4813970, “Design, synthesis and evaluation of novel dimethylamino chalcone-O-alkylamines derivatives as potential multifunctional agents against Alzheimer's disease” (Eur J Med Chem, 2021):
The source made the active and inactive calls. The calls are words filed in the database; no cut-off is given here.

What was measured:
[1] = system: PC-12; assay: Neuroprotective activity against H2O2-induced cytotoxicity in rat PC12 cells assessed as increase in cell viability by MTT assay; format: functional, cell-based
Procedure, shortened: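 PC12 cells exposed to 100 μM H2O2, with or without compound. Viability read by MTT reduction relative to control. Trolox 100 μM is the reference.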

[2] = target: Acetylcholinesterase (Electrophorus electricus) (UniProt O42275); assay: Mixed type inhibition of electric eel AChE assessed as decrease in Vmax by reciprocal Lineweaver-Burk plot analysis; conditions: dose 0.5-2 µM
Acetylcholinesterase (Electrophorus electricus), sequence (O42275 24-633 limits assumed): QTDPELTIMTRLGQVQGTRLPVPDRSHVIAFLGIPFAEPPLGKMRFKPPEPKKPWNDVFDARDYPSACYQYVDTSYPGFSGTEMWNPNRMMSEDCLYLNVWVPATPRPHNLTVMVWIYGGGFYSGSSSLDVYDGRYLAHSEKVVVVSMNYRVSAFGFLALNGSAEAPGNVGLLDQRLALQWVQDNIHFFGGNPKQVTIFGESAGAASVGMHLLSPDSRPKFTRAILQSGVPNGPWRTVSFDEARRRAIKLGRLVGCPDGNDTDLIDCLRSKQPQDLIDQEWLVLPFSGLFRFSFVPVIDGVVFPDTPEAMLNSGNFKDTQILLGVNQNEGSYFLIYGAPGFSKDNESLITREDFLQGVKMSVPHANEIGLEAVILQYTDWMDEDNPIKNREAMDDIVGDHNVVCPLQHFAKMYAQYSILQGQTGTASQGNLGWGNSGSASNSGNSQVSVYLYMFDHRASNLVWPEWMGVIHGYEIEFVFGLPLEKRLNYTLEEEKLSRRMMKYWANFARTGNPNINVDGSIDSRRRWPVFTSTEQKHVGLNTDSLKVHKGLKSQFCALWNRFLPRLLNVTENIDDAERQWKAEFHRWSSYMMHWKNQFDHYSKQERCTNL

[3] = target: T1, Acetylcholinesterase (Rattus norvegicus, UniProt P37136); assay: Inhibition of rat cortex homogenate acetylcholinesterase by Ellman's method
T1 sequence (P37136 whole entry): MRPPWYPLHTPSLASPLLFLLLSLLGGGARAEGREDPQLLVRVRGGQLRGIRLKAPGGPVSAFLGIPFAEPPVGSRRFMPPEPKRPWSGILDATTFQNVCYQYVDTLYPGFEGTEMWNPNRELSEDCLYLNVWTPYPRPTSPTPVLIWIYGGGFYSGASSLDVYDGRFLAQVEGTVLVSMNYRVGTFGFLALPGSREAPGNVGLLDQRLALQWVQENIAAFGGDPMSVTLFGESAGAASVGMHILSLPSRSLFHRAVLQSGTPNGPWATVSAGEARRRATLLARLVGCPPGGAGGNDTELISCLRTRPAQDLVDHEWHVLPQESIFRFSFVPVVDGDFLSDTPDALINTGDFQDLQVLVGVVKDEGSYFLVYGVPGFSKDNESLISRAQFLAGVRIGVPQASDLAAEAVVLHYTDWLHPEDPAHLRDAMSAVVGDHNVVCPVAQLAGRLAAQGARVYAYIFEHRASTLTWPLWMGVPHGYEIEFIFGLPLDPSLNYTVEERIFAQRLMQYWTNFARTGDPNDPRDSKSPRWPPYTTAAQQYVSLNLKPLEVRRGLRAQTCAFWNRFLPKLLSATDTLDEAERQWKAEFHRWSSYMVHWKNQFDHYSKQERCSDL

[4] = Permeability of the compound by PAMPA; format: ADME; conditions: read-out: permeability
Procedure, shortened: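 PAMPA-BBB. Assay validated against 11 commercial drugs with reported permeability values.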

[5] = target: Acetylcholinesterase (Electrophorus electricus) (UniProt O42275); assay: Mixed type inhibition of electric eel AChE assessed as increase in Km by reciprocal Lineweaver-Burk plot analysis; conditions: dose 0.5-2 µM
[6] = target: Amyloid-beta precursor protein (Homo sapiens, UniProt P05067); assay: Inhibition of self-induced amyloid beta (1 to 42) (unknown origin) aggregation by T-fluorescence assay relative to control; conditions: read-out: IC50
Amyloid-beta precursor protein, sequence (P05067 whole entry): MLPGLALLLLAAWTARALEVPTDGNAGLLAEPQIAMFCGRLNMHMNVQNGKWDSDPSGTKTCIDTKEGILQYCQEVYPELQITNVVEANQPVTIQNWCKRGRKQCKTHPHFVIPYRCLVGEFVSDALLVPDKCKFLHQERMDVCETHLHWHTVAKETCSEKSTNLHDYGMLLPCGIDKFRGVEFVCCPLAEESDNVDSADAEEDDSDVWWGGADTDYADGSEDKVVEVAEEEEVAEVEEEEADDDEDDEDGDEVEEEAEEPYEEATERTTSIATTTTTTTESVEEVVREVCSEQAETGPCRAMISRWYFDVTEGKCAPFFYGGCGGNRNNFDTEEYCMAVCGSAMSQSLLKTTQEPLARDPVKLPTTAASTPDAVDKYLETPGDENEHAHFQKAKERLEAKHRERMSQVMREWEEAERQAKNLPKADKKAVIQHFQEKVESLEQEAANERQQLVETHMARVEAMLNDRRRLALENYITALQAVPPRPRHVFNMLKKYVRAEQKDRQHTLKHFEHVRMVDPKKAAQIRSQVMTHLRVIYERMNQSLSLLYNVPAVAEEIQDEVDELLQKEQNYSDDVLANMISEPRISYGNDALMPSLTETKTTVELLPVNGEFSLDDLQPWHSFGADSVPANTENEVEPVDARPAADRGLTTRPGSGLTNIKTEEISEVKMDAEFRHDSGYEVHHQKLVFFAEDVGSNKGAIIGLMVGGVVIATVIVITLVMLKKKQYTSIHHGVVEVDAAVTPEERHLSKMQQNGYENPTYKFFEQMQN
Procedure, shortened: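 IC50 by ThT fluorescence (excitation 446 nm, emission 490 nm). Computed only where inhibition of self-induced Aβ1-42 aggregation at 25 μM exceeded 90%. Triplicate; mean of three independent experiments.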

## CCN(CCCCOc1ccc(C(=O)/C=C/c2ccc(N(C)C)cc2)c(O)c1)Cc1ccccc1N(C)C
[1]
  Activity: Dose-Dependent Effect
[2]
  inhibition: Active
[3]
  IC50: 130 nM
[4]
  Papp: 13.4 ×10⁻⁶ cm/s
[5]
  inhibition: Active
[6]
  IC50: 880 nM
